Consider three compounds from ChEMBL document CHEMBL4312003, “Optimization of biaryloxazolidinone as promising antibacterial agents against antibiotic-susceptible and antibiotic-resistant gram-positive bacteria” (Eur J Med Chem, 2020).

The structures appear in SMILES notation. Values after ≈ are worked out from the molar mass of the structure shown. A value given as a limit tells only on which side of the number the result lay.

Series [1] is described as follows: Drug metabolism in rat plasma assessed as N-[[(5S)-3-[3-fluoro-4-[4-[(E)-piperazin-1-yliminomethyl]phenyl]phenyl]-2-oxo-oxazolidin-5-yl]methyl]acetamide formation administered vig ig route measured by UPLC-QTOF/MS analysis. The series is classed as ADME. The following applies: po.
Series [2] is described as follows: Drug metabolism in rat plasma assessed as 4-[4-[(5S)-5-(acetamidomethyl)-2-oxo-oxazolidin-3-yl]-2-fluoro-phenyl]benzoic acid formation administered vig ig route measured by UPLC-QTOF/MS analysis. The format is ADME. The following applies: po.
Series [3] can be described thus: Drug metabolism in rat plasma assessed as N-[[(5S)-3-[3-fluoro-4-(4-formylphenyl)phenyl]-2-oxo-oxazolidin-5-yl]methyl]acetamide formation administered vig ig route measured by UPLC-QTOF/MS analysis. The format is ADME. The following applies: po.
Series [4] can be described thus: Metabolic stability in rat assessed as half life measured after intragastric administration. The format is ADME. The following applies: in vivo, po.
Series [5] in a line: Solubility of compound in water by UV spectrophotometric analysis. The format is physicochemical.
Series [6] is described as follows: Drug metabolism in rat plasma assessed as N-[[(5S)-3-[3-fluoro-4-[3-hydroxy-4-[(E)-(4-methylpiperazin-1-yl)iminomethyl]phenyl]phenyl]-2-oxo-oxazolidin-5-yl]methyl]acetamide formation administered vig ig route measured by UPLC-QTOF/MS analysis. The series is classed as ADME. The following applies: po.
Series [7] relates to Staphylococcus aureus. Description: Antibacterial activity against clinical isolates of methicillin-sensitive Staphylococcus aureus assessed as reduction in bacterial cell growth by CLSI protocol based broth microdilution method. The series is classed as functional. The procedure, abridged: (§1)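 Broth liquid microdilution per CLSI guidelines; isolates identified on an automated MicroScan system before testing. MIC taken as lowest concentration giving total inhibition of bacterial growth, reported in μg/mL. S. aureus ATCC29213 run as the control strain.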
Background: Dilution methods test growth across graded concentrations, often in twofold steps.

The test system of another series is HepG2. The experiment in a line: Cytotoxicity against human HepG2 cells assessed as reduction in cell viability incubated for 48 hrs by MTT assay. The series is classed as cell-based. The following applies: HepG2, 48 h. The method in brief: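 HepG2 cells were grown in RPMI1640 with 10% FBS and plated at about 4×10^4 cells/well in MEM. After 24 h at 37 °C in 5% CO2, compounds were added at the indicated final concentrations for 48 h. MTT was added (0.5 mg/mL final) for 4 h at 37 °C and the formazan dissolved in DMSO. Absorbance was read at 492 nm (630 nm reference). Each compound was tested three times; IC50 given as mean ± SD.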
For orientation: Tetrazolium assays rely on reduction of a dye to a coloured formazan, in cell work by metabolically active cells.

Another series has as its target T1, MAO-A (Homo sapiens, UniProt P21397).
T1 sequence (P21397 whole entry): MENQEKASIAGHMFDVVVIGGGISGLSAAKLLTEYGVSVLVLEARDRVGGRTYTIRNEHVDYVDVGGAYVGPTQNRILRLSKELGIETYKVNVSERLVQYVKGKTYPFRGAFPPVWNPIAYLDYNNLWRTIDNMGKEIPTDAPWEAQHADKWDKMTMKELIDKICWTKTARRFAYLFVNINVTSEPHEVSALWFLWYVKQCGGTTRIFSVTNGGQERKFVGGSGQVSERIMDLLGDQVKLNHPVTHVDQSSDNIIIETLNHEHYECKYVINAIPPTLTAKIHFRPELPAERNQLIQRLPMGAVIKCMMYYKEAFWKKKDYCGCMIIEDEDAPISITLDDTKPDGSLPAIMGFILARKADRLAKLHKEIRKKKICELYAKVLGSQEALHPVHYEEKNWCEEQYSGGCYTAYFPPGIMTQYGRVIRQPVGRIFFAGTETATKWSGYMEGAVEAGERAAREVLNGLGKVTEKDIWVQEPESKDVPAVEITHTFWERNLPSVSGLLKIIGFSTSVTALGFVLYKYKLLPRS
Description: Inhibition of recombinant human MAO-A (active motif 31502) at 30 uM using luciferin as substrate incubated for 15 mins followed by substrate addition and measured after 60 mins by luminescence based method relative to control. The following applies: probe luciferin. The method in brief:
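Recombinant human MAO-A was measured with the MAO-Glo kit, modified. Compounds were in DMSO (1% DMSO final) and preincubated with enzyme 15 min at room temperature. Luciferin-derivative substrate was then added and the reaction run 60 min at room temperature. Luciferase detection reagent was added for 20 min and luminescence read. Buffer without enzyme served as the 100% inhibition control; DMSO alone as the no-inhibition control. Percent inhibition = (Max − signal)/(Max − Min)×100.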

The test system of series [8] is Staphylococcus aureus. Description: Potency index, ratio of MIC of linezolid to MIC of compound for antibacterial activity against clinical isolates of methicillin-sensitive Staphylococcus aureus by CLSI protocol based broth liquid microdilution method. The series is classed as functional.
For series [9], the system named is Staphylococcus aureus. Description: Antibacterial activity against methicillin-sensitive Staphylococcus aureus assessed as complete reduction in bacterial cell growth by CLSI protocol based broth liquid microdilution method. The series is classed as functional. The procedure, abridged: as §1
The nature of series [10]: Stability in simulated gastric acid assessed as compound remaining at pH 1.2 incubated for 0.5 hrs. The format is ADME. The following applies: read-out: Stability.
The test system of series [11] is Enterococcus faecalis. The experiment in a line: Antibacterial activity against clinical isolates of linezolid-resistant Enterococcus faecalis assessed as complete reduction in bacterial cell growth by CLSI protocol based broth liquid microdilution method. The format is functional. The procedure, abridged: as §1
Series [12] concerns Enterococcus faecalis. The experiment in a line: Antibacterial activity against linezolid-resistant Enterococcus faecalis assessed as complete reduction in bacterial cell growth by CLSI protocol based broth liquid microdilution method. The format is functional. The procedure, abridged: as §1
Series [13] in a line: Stability in simulated gastric acid assessed as compound remaining at pH 1.2 incubated for 2 hrs. The series is classed as ADME. The following applies: read-out: Stability.
For series [14], the system named is Enterococcus faecium. Description: Antibacterial activity against clinical isolates of vancomycin-resistant Enterococcus faecium assessed as complete reduction in bacterial cell growth by CLSI protocol based broth liquid microdilution method. The format is functional. The method in brief: as §1
Series [15] can be described thus: Stability in simulated gastric acid assessed as compound remaining at pH 1.2 incubated for 1.5 hrs. The following applies: read-out: Stability. The format is ADME.
Series [16] concerns Staphylococcus aureus. Description: Antibacterial activity against methicillin-resistant Staphylococcus aureus assessed as complete reduction in bacterial cell growth by CLSI protocol based broth liquid microdilution method. The series is classed as functional. The procedure, abridged: as §1
Series [17] is described as follows: Stability in simulated gastric acid assessed as compound remaining at pH 1.2 incubated for 1 hr. The following applies: read-out: Stability. The format is ADME.
The subject of series [18] is Enterococcus faecium. Description: Antibacterial activity against vancomycin-resistant Enterococcus faecium assessed as complete reduction in bacterial cell growth by CLSI protocol based broth liquid microdilution method. The format is functional. The procedure, abridged:
as §1

For series [19], the system named is Staphylococcus aureus. Description: Antibacterial activity against Staphylococcus aureus ATCC 29213 assessed as complete reduction in bacterial cell growth by CLSI protocol based broth liquid microdilution method. The format is functional. The procedure, abridged:
as §1

In series [20] the test system is Staphylococcus aureus. The experiment in a line: Potency index, ratio of rade-zolid MIC to compound MIC for antibacterial activity against Staphylococcus aureus ATCC 29213 by CLSI protocol based broth liquid microdilution method. The format is functional.
Series [21] in a line: Stability in human liver microsomes assessed as compound remaining at 1.5 uM preincubated for 5 mins with NADPH and measured after 45 mins by LC/MS analysis. The format is ADME, Microsome. The following applies: liver microsomes, read-out: Stability. The procedure, abridged: (§2)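 Compound solution at 1.5 µM with 0.75 mg/mL microsomes (before NADPH addition) was preincubated 5 min at 37 °C. Reactions were started with NADPH (6 mM stock). Samples were quenched with acetonitrile containing internal standard at 0, 5, 15, 30 and 45 min, then centrifuged, and the supernatant was diluted with water for LC/MS. Runs were in duplicate. T1/2 = ln2/k from the log-linear slope, and CLint was derived from T1/2.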
A general note: Microsomes from liver hold many membrane-bound enzymes, among them those of drug oxidation.

The subject of series [22] is Staphylococcus aureus. Description: Antibacterial activity against clinical isolates of methicillin-resistant Staphylococcus aureus assessed as complete reduction in bacterial cell growth by CLSI protocol based broth liquid microdilution method. The series is classed as functional. The method in brief: as §1
Series [23] deals with Staphylococcus aureus. Description: Potency index, ratio of rade-zolid MIC to compound MIC for antibacterial activity against methicillin-sensitive Staphylococcus aureus by CLSI protocol based broth liquid microdilution method. The series is classed as functional.
Series [24] has as its system Enterococcus faecium. The experiment in a line: Potency index, ratio of rade-zolid MIC to compound MIC for antibacterial activity against vancomycin-resistant Enterococcus faecium by CLSI protocol based broth liquid microdilution method. The series is classed as functional.
A short description of series [25]: Stability in human liver microsomes assessed as intrinsic clearance at 1.5 uM preincubated for 5 mins with NADPH and measured after 45 mins by LC/MS analysis. The format is ADME, Microsome. The following applies: read-out: CLH. The procedure, abridged:
as §2

The subject of series [26] is Enterococcus faecalis. The experiment in a line: Potency index, ratio of rade-zolid MIC to compound MIC for antibacterial activity against linezolid-resistant Enterococcus faecalis by CLSI protocol based broth liquid microdilution method. The format is functional.
Series [27] in a line: Stability in human liver microsomes assessed as half life at 1.5 uM preincubated for 5 mins with NADPH and measured after 45 mins by LC/MS analysis. The series is classed as ADME, Microsome. The following applies: liver microsomes. The method in brief: as §2

For orientation: half-life means the time in which the quantity being followed falls by half. The solubility is the dissolved amount per volume that the medium holds. A lower solubility goes with little dissolved substance. For the compound `CC(=O)NC[C@H]1CN(c2ccc(-c3ccc(/C=N/N4CCN(C)CC4)cc3)c(F)c2)C(=O)O1`, the Drug metabolism entry in series [1], in series [2], in series [3] and in [6] was “Metabolite_Detected” each time. In series [4], the half-life is 2.7 h. Further, in series [5], the solubility was 11.9 µg/mL (≈ 26.2 µM).

Usually MIC stands for the lowest concentration found to suppress growth. In general, IC50 refers to the concentration needed to halve the response being measured. What is called inhibition is the share of the control response that was lost under treatment. `CC(=O)NC[C@H]1CN(c2ccc(-c3ccc(/C=N/N4CCSCC4)c(O)c3)c(F)c2)C(=O)O1`: the minimum inhibitory concentration (MIC) with Staphylococcus aureus [7] was 0.125 to 0.25 µg/mL (≈ 0.265 to 0.529 µM); in the series on Staphylococcus aureus [9], 0.125 µg/mL (≈ 0.265 µM); in the series with Enterococcus faecalis [11], 0.125 to 0.25 µg/mL (≈ 0.265 to 0.529 µM); in the series with Enterococcus faecalis [12], 0.125 µg/mL (≈ 0.265 µM); with Enterococcus faecium [14] it was 0.125 to 0.25 µg/mL (≈ 0.265 to 0.529 µM); in the series with Staphylococcus aureus [16], 0.125 µg/mL (≈ 0.265 µM). Further, the MIC with Enterococcus faecium [18] and with Staphylococcus aureus [19] was 0.125 µg/mL (≈ 0.265 µM) in each case. In addition, the IC50 in the series with HepG2 is more than 25 µM. Further, at MAO-A, the inhibition at 1 h, 30 µM was 62%. Moreover, in the series with Staphylococcus aureus [8], the Ratio is recorded as 4 - 32. Moreover, in series [10], the remaining at 0.5 h is 96%. In series [13], the remaining at 2 h was 75.9%. The remaining at 1.5 h in series [15] was 82.9%. In addition, the remaining at 1 h in [17] was 94.6%.

Turning to `CC(=O)NC[C@H]1CN(c2ccc(-c3ccc(/C=N/N4CCN(C)CC4)nc3)c(F)c2)C(=O)O1`, the minimal inhibitory concentration (MIC) is 2 µg/mL (≈ 4.4 µM) in the series with Staphylococcus aureus [7]; 2 µg/mL (≈ 4.4 µM) in the series with Staphylococcus aureus [22]; 0.125 µg/mL (≈ 0.275 µM) in the series on Staphylococcus aureus [9]; 0.25 to 0.5 µg/mL (≈ 0.55 to 1.1 µM) in the series with Enterococcus faecalis [11]; 0.25 µg/mL (≈ 0.55 µM) with Enterococcus faecalis [12]; 0.25 to 0.5 µg/mL (≈ 0.55 to 1.1 µM) in the series with Enterococcus faecium [14]. Also, the MIC turned out to be 0.125 µg/mL (≈ 0.275 µM) in the series with Staphylococcus aureus [16], 0.25 µg/mL (≈ 0.55 µM) with Enterococcus faecium [18] and 0.125 µg/mL (≈ 0.275 µM) in the series with Staphylococcus aureus [19]. The IC50 in the series with HepG2 is more than 25 µM. The Ratio with Staphylococcus aureus [20], in the series with Staphylococcus aureus [23], in the series with Enterococcus faecium [24] and with Enterococcus faecalis [26] was 2 - 4 each time. Besides, the remaining at 0.75 h, 1.5 µM in series [21] turned out to be 74.9%. The inhibition at 1 h, 30 µM at MAO-A stood at 79%. The CLint scaled at 1.5 µM in series [25] is 17.2 mL/min/kg. Also, the remaining at 0.5 h in series [10] was 98.3%. In addition, the remaining at 2 h in series [13] was 95.8%. The remaining at 1.5 h in series [15] was 96.2%. In series [5], this compound registered a solubility of 63 µg/mL (≈ 139 µM). For the same compound, the remaining at 1 h in [17] was 96.8%. Further, the half-life at 1.5 µM in [27] is 1.68 h.
